Assays:
[1] = biological target: T1, Beta-3 adrenergic receptor (Homo sapiens, UniProt P13945); assay: Agonistic activity was assessed by measuring cAMP accumulation in CHO cells expressing human beta-3 adrenergic receptor; format: functional, cell-based
Target sequence in this assay (P13945 whole entry): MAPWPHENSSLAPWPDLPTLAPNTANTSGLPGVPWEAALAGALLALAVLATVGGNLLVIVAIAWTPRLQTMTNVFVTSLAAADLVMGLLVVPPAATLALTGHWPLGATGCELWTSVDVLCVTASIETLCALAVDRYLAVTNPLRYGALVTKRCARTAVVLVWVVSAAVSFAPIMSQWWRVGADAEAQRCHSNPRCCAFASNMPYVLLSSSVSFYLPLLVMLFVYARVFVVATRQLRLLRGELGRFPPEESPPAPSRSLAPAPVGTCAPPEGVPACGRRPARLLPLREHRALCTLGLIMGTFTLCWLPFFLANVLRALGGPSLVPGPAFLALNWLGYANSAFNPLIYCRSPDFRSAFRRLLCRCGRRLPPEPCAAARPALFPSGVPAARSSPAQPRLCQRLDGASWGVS

Caco-2 [2] = assay: Permeability of compounds was determined in Caco-2 cell monolayer permeability assay; (high); format: functional, cell-based; conditions: Homo sapiens
[3] = biological target: T1, Beta-3 adrenergic receptor; assay: Intrinsic activity against human beta-3 adrenergic receptor IA) as a percentage of maximal stimulation with isoproterenol; format: functional
Outline: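 In CHO cells expressing low-density human β3-AR (13,000 receptors/cell), cAMP accumulation was measured. Intrinsic activity is expressed as a percentage of the maximal stimulation produced by isoproterenol.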
Target sequence in this assay (P13945 whole entry, looked up): as the sequence (P13945 whole entry) above

[4] = biological target: T2, Beta-2 adrenergic receptor (Homo sapiens, UniProt P07550); assay: Agonistic activity was assessed by measuring cAMP accumulation in CHO cells expressing human beta-2 adrenergic receptor; format: functional, cell-based
[5] = biological target: Beta-1 adrenergic receptor (Homo sapiens, UniProt P08588); assay: Agonistic activity was assessed by measuring cAMP accumulation in CHO cells expressing human beta-1 adrenergic receptor; format: functional, cell-based
[6] = biological target: T2, Beta-2 adrenergic receptor; assay: Effective concentration against human beta-2 adrenergic receptor; format: functional
Caco-2 [7] = assay: Permeability of compounds was determined in Caco-2 cell monolayer permeability assay; (moderate); format: functional, cell-based; conditions: Homo sapiens

Chain of Beta-1 adrenergic receptor (P08588 whole entry): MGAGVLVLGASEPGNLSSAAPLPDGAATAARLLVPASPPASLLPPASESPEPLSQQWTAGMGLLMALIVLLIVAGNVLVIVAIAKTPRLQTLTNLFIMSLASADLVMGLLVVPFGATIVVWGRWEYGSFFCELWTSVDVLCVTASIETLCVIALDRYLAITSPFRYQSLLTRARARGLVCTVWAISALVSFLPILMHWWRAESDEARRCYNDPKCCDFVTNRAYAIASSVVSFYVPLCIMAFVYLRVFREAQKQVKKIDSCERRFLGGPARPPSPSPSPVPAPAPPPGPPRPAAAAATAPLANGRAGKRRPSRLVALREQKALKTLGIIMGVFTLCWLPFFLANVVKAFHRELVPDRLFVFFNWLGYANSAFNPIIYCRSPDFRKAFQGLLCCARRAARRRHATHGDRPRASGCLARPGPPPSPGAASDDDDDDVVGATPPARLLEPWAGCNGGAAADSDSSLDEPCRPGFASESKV
T2 sequence (P07550 whole entry): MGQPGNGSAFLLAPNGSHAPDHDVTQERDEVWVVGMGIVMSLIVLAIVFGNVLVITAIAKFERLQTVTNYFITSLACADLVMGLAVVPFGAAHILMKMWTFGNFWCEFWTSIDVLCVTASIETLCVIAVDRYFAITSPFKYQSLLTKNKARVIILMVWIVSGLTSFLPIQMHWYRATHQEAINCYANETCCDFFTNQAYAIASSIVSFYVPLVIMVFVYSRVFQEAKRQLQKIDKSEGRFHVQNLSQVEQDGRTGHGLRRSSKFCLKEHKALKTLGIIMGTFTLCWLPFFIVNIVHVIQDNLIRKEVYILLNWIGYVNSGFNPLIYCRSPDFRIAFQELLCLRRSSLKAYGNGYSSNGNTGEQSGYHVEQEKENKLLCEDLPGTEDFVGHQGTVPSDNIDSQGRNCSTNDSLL

Row | Compound | EC50 [1] [nM] | Permeability (Papp* 10E6 cm/s) (Caco-2 [2]) | IA50 [3] [%] | EC50 [4] [nM] | EC50 [5] [nM] | EC50 [6] [nM] | Permeability (Papp* 10E6 cm/s) (Caco-2 [7])
1 | C[C@H](Cc1c[nH]c2c(OS(C)(=O)=O)cccc12)NC[C@H](O)c1cccc(NCc2ccccc2)c1 | 11 | 9 | 87 | 16 | – | – | –
2 | C[C@H](Cc1c[nH]c2c(OS(C)(=O)=O)cccc12)NC[C@H](O)c1cccc(NC/C=C/c2ccccc2)c1 | 1 | – | 97 | 13 | – | – | –
3 | C/C=C/CNc1cccc([C@@H](O)CN[C@H](C)Cc2c[nH]c3c(OS(C)(=O)=O)cccc23)c1 | 1.2 | – | 102 | 10 | 170 | – | –
4 | C=CCNc1cccc([C@@H](O)CN[C@H](C)Cc2c[nH]c3c(OS(C)(=O)=O)cccc23)c1 | 3.2 | – | 110 | 2.2 | – | – | –
5 | C[C@H](Cc1c[nH]c2c(OS(C)(=O)=O)cccc12)NC[C@H](O)c1cccc(N(C)S(=O)(=O)c2ccccc2)c1 | 52 | 4.7 | 38 | – | – | – | –
6 | C[C@H](Cc1c[nH]c2c(OS(C)(=O)=O)cccc12)NC[C@H](O)c1cccc(OCc2ccccc2)c1 | 15 | 6.7 | 90 | 46 | – | – | –
7 | C[C@H](Cc1c[nH]c2c(OS(C)(=O)=O)cccc12)NC[C@H](O)c1cccc(NS(=O)(=O)c2ccccc2)c1 | 0.54 | – | 90 | – | 13 | 19 | –
8 | C[C@H](Cc1c[nH]c2c(OS(C)(=O)=O)cccc12)NC[C@H](O)c1cccc(CS(=O)(=O)c2ccccc2)c1 | 100 | – | 54 | – | – | – | 0.9
9 | C#CCNc1cccc([C@@H](O)CN[C@H](C)Cc2c[nH]c3c(OS(C)(=O)=O)cccc23)c1 | 10 | – | 102 | 9.6 | 45 | – | –
10 | C[C@H](Cc1c[nH]c2c(OS(C)(=O)=O)cccc12)NC[C@H](O)c1cccc(NCc2ccc3ccccc3c2)c1 | 2.9 | – | 107 | – | – | – | –
11 | CC/C=C/CNc1cccc([C@@H](O)CN[C@H](C)Cc2c[nH]c3c(OS(C)(=O)=O)cccc23)c1 | 9 | – | 101 | 11 | – | – | –
12 | C=C(C)CNc1cccc([C@@H](O)CN[C@H](C)Cc2c[nH]c3c(OS(C)(=O)=O)cccc23)c1 | 17 | – | 114 | 1.5 | – | – | –
13 | C[C@H](Cc1c[nH]c2c(OS(C)(=O)=O)cccc12)NC[C@H](O)c1cccc(OS(=O)(=O)c2ccccc2)c1 | 32 | 7 | 60 | – | – | – | –
14 | CC(C)=CCNc1cccc([C@@H](O)CN[C@H](C)Cc2c[nH]c3c(OS(C)(=O)=O)cccc23)c1 | 36 | – | 79 | 36 | 160 | – | –
15 | C[C@H](Cc1c[nH]c2c(OS(C)(=O)=O)cccc12)NC[C@H](O)c1cccc(NC(=O)c2ccccc2)c1 | 160 | – | 96 | 69 | 120 | – | 0.9
16 | CC#CCNc1cccc([C@@H](O)CN[C@H](C)Cc2c[nH]c3c(OS(C)(=O)=O)cccc23)c1 | 6.5 | – | 90 | 18 | – | – | –

Reference: ChEMBL document CHEMBL1144318, “Tryptamine-based human beta3-adrenergic receptor agonists. Part 3: improved oral bioavailability via modification of the sulfonamide moiety” (Bioorg Med Chem Lett, 2005)
